Results taken from ChEMBL document CHEMBL1152977, “Phenolic glycosides from Alangium salviifolium leaves with inhibitory activity on LPS-induced NO, PGE(2), and TNF-alpha production” (Bioorg Med Chem Lett, 2009).

Experiments:
RAW264.7 [1] = assay: Antiinflammatory activity in LPS-stimulated mouse RAW264.7 cells assessed as PGE2 production at 10 uM treated 1 hr before LPS challenge measured after 24 hrs by enzyme immunoassay (RVb=11.5 +/- 0.36 uM); format: functional
RAW264.7 [2] = assay: Antiinflammatory activity in LPS-stimulated mouse RAW264.7 cells assessed as NO production at 10 uM treated 1 hr before LPS challenge measured after 24 hrs by Griess reagent assay (RVb= 28.72 +/- 1.31 uM); format: functional
How it was run: (§1)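 Culture medium (phenol red-free) collected after 1 h compound pretreatment then 24 h with LPS 1 µg/mL; mixed 1:1 with Griess reagent (1% sulfanilamide in 5% phosphoric acid plus 0.1% naphthylethylenediamine-HCl), 10 min room temperature, absorbance 550 nm. Nitrite quantified against NaNO2 serial-dilution standard curve, fresh medium as blank. L-NIL 10 µM positive control; means ± S.E.M., three independent experiments.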

RAW264.7 [3] = assay: Cytotoxicity against LPS-stimulated mouse RAW264.7 cells assessed as cell viability at 50 uM after 24 hrs by MTT assay; format: cell-based; details: raw264.7, 24 h
How it was run: (§2)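 MTT viability assay on RAW 264.7 cells at up to 50 µM for 24 h, run both with and without LPS.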

RAW264.7 [4] = assay: Cytotoxicity against mouse RAW264.7 cells assessed as cell viability at 50 uM after 24 hrs by MTT assay; format: cell-based; details: raw264.7, 24 h; how it was run: as §2
RAW264.7 [5] = assay: Antiinflammatory activity in mouse RAW264.7 cells assessed as inhibition of LPS-stimulated NO production treated 1 hr before LPS challenge measured after 24 hrs by Griess reagent assay; format: functional, cell-based; how it was run: as §1
RAW264.7 [6] = assay: Antiinflammatory activity in mouse RAW264.7 cells assessed as decrease in LPS-stimulated PGE2 production treated 1 hr before LPS challenge measured after 24 hrs by enzyme immunoassay; format: functional, cell-based
How it was run: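 Cells pre-incubated 1 h with compound (5, 25, 50 µM tested), then LPS 1 µg/mL for 24 h; PGE2 in culture medium quantified by EIA kit per manufacturer. NS-398 10 µM positive control; means ± S.E.M. of three independent experiments, Student's t-test versus LPS-treated group.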

RAW264.7 [7] = assay: Antiinflammatory activity in LPS-stimulated mouse RAW264.7 cells assessed as TNFalpha production at 5 uM treated 1 hr before LPS challenge measured after 24 hrs by enzyme immunoassay (RVb=46.7 +/- 4.8 uM); format: functional
RAW264.7 [8] = assay: Antiinflammatory activity in LPS-stimulated mouse RAW264.7 cells assessed as TNFalpha production at 25 uM treated 1 hr before LPS challenge measured after 24 hrs by enzyme immunoassay (RVb=46.7 +/- 4.8 uM); format: functional
RAW264.7 [9] = assay: Antiinflammatory activity in LPS-stimulated mouse RAW264.7 cells assessed as TNFalpha production at 50 uM treated 1 hr before LPS challenge measured after 24 hrs by enzyme immunoassay (RVb=46.7 +/- 4.8 uM); format: functional

Row | SMILES | Activity (RAW264.7 [1]) [ng/mL] | Activity (RAW264.7 [2]) [µM] | Activity (RAW264.7 [3]) | Activity (RAW264.7 [4]) | Activity (RAW264.7 [5]) | Activity (RAW264.7 [6]) | Activity (RAW264.7 [7]) [ng/mL] | Activity (RAW264.7 [8]) [ng/mL] | Activity (RAW264.7 [9]) [ng/mL]
1 | CS(=O)(=O)Nc1ccc([N+](=O)[O-])cc1OC1CCCCC1 [NS-398] | 3.2 |  |  |  |  |  |  |  | 
2 | CC(=N)NCCCC[C@H](N)C(=O)O [L-NIL] |  | 11.3 |  |  |  |  |  |  | 
3 | O=C(OCc1ccc(O[C@@H]2O[C@H](CO)[C@@H](O)[C@H](O)[C@H]2O)c(O)c1)c1ccccc1 [SALVIIFOSIDE A] |  |  | Non-toxic | Non-toxic | Dose-dependent effect | Dose-dependent effect |  |  | 
4 | O=C(/C=C/c1ccccc1O)OCc1ccc(O[C@@H]2O[C@H](CO)[C@@H](O)[C@H](O)[C@H]2O)c(O)c1 [SALVIIFOSIDE B] |  |  | Non-toxic | Non-toxic | Dose-dependent effect | Dose-dependent effect | 43.2 | 24.4 | 11.2
5 | COc1ccccc1/C=C/C(=O)OCc1ccc(O[C@@H]2O[C@H](CO)[C@@H](O)[C@H](O)[C@H]2O)c(O)c1 [SALVIIFOSIDE C] |  |  | Non-toxic | Non-toxic | Dose-dependent effect | Dose-dependent effect |  |  | 
